{
  "source": "ChEMBL document CHEMBL3627702",
  "about": "“Navigating CYP1A Induction and Arylhydrocarbon Receptor Agonism in Drug Discovery. A Case History with S1P1 Agonists” (J Med Chem, 2015)",
  "key": {"[1]": {"assay": "Oral bioavailability in CD rat at 3 mg/kg", "format": "ADME, organism-based", "settings": "in vivo", "outline": "(§1)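 Male CD rats cannulated in the femoral and jugular veins, n = 3, crossover design. Day 1: 1 h iv infusion at 1 mg/kg (0.2 mg/mL in ≤5% DMSO/≥95% 10% Kleptose in saline, 5 mL/kg/h). Day 2: oral gavage at 3 mg/kg (0.6 mg/mL in 1% methylcellulose, 5 mL/kg). Blood assayed by LC–MS/MS after acetonitrile precipitation.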"}, "[2]": {"assay": "Half life in CD rat at 1 mg/kg, iv", "format": "ADME, organism-based", "settings": "in vivo", "outline": "(§2)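 Male CD rats carried femoral vein (dosing) and jugular vein (sampling) cannulae and recovered at least 2 days. They received a 1 h iv infusion at 5 mL kg−1 h−1, target 1 mg/kg, at 0.2 mg/mL in DMSO/10% Kleptose in saline (≤5%:≥95%). pH was adjusted to 8.0 if needed and the solution filtered. Definitive studies used n = 3 in crossover; others used single animals.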"}, "[3]": {"assay": "Volume of distribution at steady state in CD rat at 1 mg/kg, iv", "format": "ADME, organism-based", "settings": "in vivo, read-out: Vdss", "outline": "as §1"}, "[4]": {"assay": "Blood clearance in CD rat at 1 mg/kg, iv", "format": "ADME, organism-based", "outline": "as §2"}, "[5]": {"assay": "Lipophilicity, log D of the compound at pH 7.4", "format": "physicochemical", "settings": "buffer"}, "[6]": {"biological_target": "Sphingosine 1-phosphate receptor 3 (Homo sapiens, UniProt Q99500)", "sequence (Q99500 whole entry)": "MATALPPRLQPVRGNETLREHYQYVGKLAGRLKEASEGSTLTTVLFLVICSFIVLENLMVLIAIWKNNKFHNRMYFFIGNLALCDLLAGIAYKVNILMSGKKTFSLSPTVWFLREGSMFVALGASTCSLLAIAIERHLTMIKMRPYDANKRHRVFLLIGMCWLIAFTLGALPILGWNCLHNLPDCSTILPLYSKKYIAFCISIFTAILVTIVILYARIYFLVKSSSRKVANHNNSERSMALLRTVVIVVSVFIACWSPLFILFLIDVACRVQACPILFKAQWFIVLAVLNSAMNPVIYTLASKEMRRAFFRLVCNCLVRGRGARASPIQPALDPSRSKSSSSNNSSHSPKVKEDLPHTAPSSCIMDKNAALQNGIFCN", "assay": "Agonist activity at S1P3 receptor (unknown origin) expressed in RBL membranes assessed as GTPgammaS binding after 3 hrs", "format": "functional, cell membranes", "outline": "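Membranes from S1P3-expressing RBL cells were sucrose-gradient purified, used at 0.44 μg/well and coupled to WGA-coated SPA beads. Buffer was 20 mM HEPES, 10 mM MgCl2, 100 mM NaCl, pH 7.4, with 2 μg/well saponin. Precoupling was 30 min on ice. GDP was present at 5 μM final.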"}, "[7]": {"biological_target": "Sphingosine 1-phosphate receptor 1 (Homo sapiens, UniProt P21453)", "sequence (P21453 whole entry, the tested form may be a part)": "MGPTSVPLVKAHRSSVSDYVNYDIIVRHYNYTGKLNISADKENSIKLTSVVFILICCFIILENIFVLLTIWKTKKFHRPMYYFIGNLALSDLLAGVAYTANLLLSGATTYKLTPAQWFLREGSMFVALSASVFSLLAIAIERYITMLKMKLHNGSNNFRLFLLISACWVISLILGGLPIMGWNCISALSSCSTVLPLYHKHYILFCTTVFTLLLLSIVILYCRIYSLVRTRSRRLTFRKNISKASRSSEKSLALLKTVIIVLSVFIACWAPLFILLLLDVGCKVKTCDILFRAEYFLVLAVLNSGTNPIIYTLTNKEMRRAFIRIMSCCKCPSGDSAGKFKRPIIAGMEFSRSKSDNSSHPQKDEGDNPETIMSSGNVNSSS", "assay": "Agonist activity at S1P1 receptor (unknown origin) expressed in CHO-K1 cells assessed as beta-arrestin recruitment after 60 mins by chemiluminescence assay", "format": "cell-based", "settings": "in the assay text read “after 90 mins” for “after 60 mins”", "outline": "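PathHunter CHO-K1 cells stably express S1P1 and β-arrestin 2 fused to complementing β-galactosidase fragments. Cells in pH 7.4 HEPES/NaHCO3 buffer with 0.1% pluronic and 0.1% BSA were added to DMSO compound plates at 1 × 10^4 cells/well. Incubation was 90 min at 37 °C/5% CO2, then 15 min at room temperature. Galacton Star/Emerald II detection mix was added for 60 min at room temperature, and luminescence was read.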"}, "CYP1A1": {"tested_on": "CYP1A1", "assay": "Induction of CYP1A1 mRNA expression in Sprague-Dawley rat hepatic microsomes at 30 mg/kg, po QD for 4 days relative to control", "format": "ADME, organism-based, Liver", "settings": "read-out: FC", "outline": "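Male CD rats (226–325 g, n = 3) were dosed by oral gavage once daily for 4 days as a 1% w/v aqueous methylcellulose suspension (3–6 mg/mL, 5 mL/kg). At the end of the study, a left lateral liver lobe section was placed in RNALater and homogenised in TRIzol. RNA was purified, DNase-treated and converted to cDNA, and Cyp1a1 was read on low-density TaqMan arrays.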"}, "[8]": {"assay": "Dissociation constant, pKa of the compound", "format": "physicochemical"}, "CYP1A2": {"tested_on": "CYP1A2", "assay": "Induction of CYP1A2 mRNA expression in Sprague-Dawley rat hepatic microsomes at 30 mg/kg, po QD for 4 days relative to control", "format": "ADME, organism-based, Liver", "settings": "read-out: FC"}, "[9]": {"assay": "Cmax in Sprague-Dawley rat at 30 mg/kg, po QD measured on day 1", "format": "ADME, organism-based", "design": "dose 30 mg/kg, route oral", "settings": "in vivo", "outline": "(§3)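 Male CD rats (226−325 g), n = 3, given the compound once daily by oral gavage for 4 days. Vehicle was 1% (w/v) methylcellulose aq suspension at 3−6 mg/mL, dosed at 5 mL/kg (target 15−30 mg/kg). Tail vein blood was taken on days 1 and 4 up to 24 h postdose. Blood was diluted 1:1 with water, extracted by acetonitrile protein precipitation and analysed by LC−MS/MS against calibration standards in diluted blood.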"}, "[10]": {"assay": "Cmax in Sprague-Dawley rat at 30 mg/kg, po QD measured on day 4", "format": "ADME, organism-based", "design": "dose 30 mg/kg, route oral", "settings": "in vivo", "outline": "as §3"}, "[11]": {"assay": "AUC in Sprague-Dawley rat at 30 mg/kg, po QD measured on day 1", "format": "ADME, organism-based", "settings": "in vivo", "outline": "as §3"}, "[12]": {"assay": "AUC in Sprague-Dawley rat at 30 mg/kg, po QD measured on day 4", "format": "ADME, organism-based", "settings": "in vivo", "outline": "as §3"}, "Rattus norvegicus [13]": {"tested_on": "Rattus norvegicus", "assay": "Dose normalized AUC in Sprague-Dawley rat at 30 mg/kg, po QD measured on day 1", "format": "ADME, organism-based", "settings": "in vivo", "outline": "as §3"}, "Rattus norvegicus [14]": {"tested_on": "Rattus norvegicus", "assay": "Dose normalized AUC in Sprague-Dawley rat at 30 mg/kg, po QD measured on day 4", "format": "ADME, organism-based", "settings": "in vivo", "outline": "as §3"}, "[15]": {"assay": "Intrinsic clearance in dog hepatocytes by LC-MS/MS analysis", "settings": "read-out: CLH"}, "[16]": {"assay": "Intrinsic clearance in rat hepatocytes by LC-MS/MS analysis", "settings": "read-out: CLH"}, "[17]": {"assay": "Intrinsic clearance in human hepatocytes by LC-MS/MS analysis", "settings": "read-out: CLH"}},
  "data": [
    {"molecule": "Cc1c(-c2noc(-c3ccc(OC(C)C)c(C#N)c3)n2)ccc2c1CCN(C[C@@H](O)CO)C2", "values": [
      {"measurement": "bioavailability", "setting": "[1]", "result": 56, "unit": "%"},
      {"measurement": "half-life", "setting": "[2]", "result": 102, "unit": "min"},
      {"measurement": "Vd", "setting": "[3]", "result": 6.6, "unit": "L/kg"},
      {"measurement": "clearance", "setting": "[4]", "result": 53, "unit": "mL/min/kg"},
      {"measurement": "logD", "setting": "[5]", "result": 2.16},
      {"measurement": "EC50", "setting": "[6]", "result": "> 31.6", "unit": "µM"},
      {"measurement": "EC50", "setting": "[7]", "result": 7.94, "unit": "nM"},
      {"measurement": "fold induction at 96 h", "setting": "CYP1A1", "result": 62},
      {"measurement": "pKa", "setting": "[8]", "result": 7.7},
      {"measurement": "fold induction at 96 h", "setting": "CYP1A2", "result": 4.6},
      {"measurement": "Cmax", "setting": "[9]", "result": 720, "unit": "ng/mL"},
      {"measurement": "Cmax", "setting": "[10]", "result": 710, "unit": "ng/mL"},
      {"measurement": "AUC", "setting": "[11]", "result": 7310, "unit": "ng·h/mL"},
      {"measurement": "AUC", "setting": "[12]", "result": 7000, "unit": "ng·h/mL"},
      {"measurement": "AUC/dose", "setting": "Rattus norvegicus [13]", "result": 15, "unit": "kg·min/L"},
      {"measurement": "AUC/dose", "setting": "Rattus norvegicus [14]", "result": 15, "unit": "kg·min/L"},
      {"measurement": "CLint scaled", "setting": "[15]", "result": 7.1, "unit": "mL/min/kg"},
      {"measurement": "CLint scaled", "setting": "[16]", "result": 2.1, "unit": "mL/min/kg"},
      {"measurement": "CLint scaled", "setting": "[17]", "result": "< 0.85", "unit": "mL/min/kg"}
    ]}
  ]
}
